Source: ChEMBL document CHEMBL1146047, “Novel pyrazolopyrimidopyridazinones with potent and selective phosphodiesterase 5 (PDE5) inhibitory activity as potential agents for treatment of erectile dysfunction” (J Med Chem, 2006)

Key:
[1] = biological target: T1, cGMP-specific 3',5'-cyclic phosphodiesterase (Homo sapiens, UniProt O76074); experiment: Inhibition of PDE5 at 0.2 uM
In short: (§1)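 PDE5 enzyme preparation was stored frozen at -80 °C with 1 g/L bovine serum albumin until use. […] Activity is reported as percent inhibition at the single test concentration indicated.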

[2] = system: Phosphodiesterase 6 (Bos taurus); experiment: Inhibition of PDE6 at 0.2 uM
[3] = biological target: T1, cGMP-specific 3',5'-cyclic phosphodiesterase; experiment: Inhibition of PDE5
[4] = system: Phosphodiesterase 6 (Bos taurus); experiment: Inhibition of PDE6 at 2 uM
[5] = biological target: T1, cGMP-specific 3',5'-cyclic phosphodiesterase; experiment: Inhibition of PDE5 at 2 uM; in short: as §1
[6] = biological target: Phosphodiesterase 6 (Bos taurus); experiment: Inhibition of PDE6
Homo sapiens = species: Homo sapiens; experiment: Selectivity for PDE5 over PDE6

| IC50 [3] | inhibition [4] | inhibition [5] | SMILES | also measured |
| --- | --- | --- | --- | --- |
|  |  |  | Cc1nn(CC(=O)O)c(=O)c2nc(C)n3nc(-c4ccccc4)cc3c12 | inhibition [1]: 7.6%; inhibition [2]: 11.2% |
| 95 nM | 1.1% |  | COC(=O)CCCCc1nc2c(=O)n(Cc3ccccc3)nc(C)c2c2cc(-c3ccccc3)nn12 |  |
|  | 26.6% | 67.7% | Cc1nn(CCC2CCNCC2)c(=O)c2nc(C)n3nc(-c4ccccc4)cc3c12 |  |
|  | 32.5% | 54.6% | CCCCn1nc(C)c2c(nc(C)n3nc(-c4ccccc4)cc23)c1=O |  |
|  |  |  | C#CCn1nc(C)c2c(nc(C)n3nc(-c4ccccc4)cc23)c1=O | inhibition [1]: 19.7%; inhibition [2]: 0.3% |
| 71 nM |  |  | CCOCc1nn(Cc2ccccc2)c(=O)c2nc(C)n3nc(-c4ccccc4)cc3c12 | IC50 [6]: 0.33 µM |
| 100 nM | 3.8% |  | COc1cccc(Cn2nc(C)c3c(nc(C)n4nc(-c5ccccc5)cc34)c2=O)c1 | Selectivity ratio (Homo sapiens): > 20 |
| 100 nM | 59.8% |  | Cc1nc2c(=O)n(Cc3ccccc3)nc(C(C)C)c2c2cc(-c3ccccc3)nn12 |  |
|  |  | 56.8% | Cc1nnc(NCc2ccc3c(c2)OCO3)c2nc(C)n3nc(-c4ccccc4)cc3c12 |  |
|  | 1.2% | 44.7% | Cc1nn(C(C)C)c(=O)c2nc(C)n3nc(-c4ccccc4)cc3c12 |  |
| 50 nM |  |  | Cc1nn(Cc2ccccc2)c(=O)c2nc(C)n3nc(-c4ccoc4)cc3c12 | IC50 [6]: 0.33 µM |
|  |  |  | Cc1nc2c(=O)n(Cc3ccccc3)nc(CN3CCN(C)CC3)c2c2cc(-c3ccccc3)nn12 | inhibition [1]: 23%; inhibition [2]: 30% |
| 240 nM | 39.4% |  | Cc1nn(Cc2ccncc2)c(=O)c2nc(C)n3nc(-c4ccccc4)cc3c12 |  |
|  | 25% |  | Cc1nn(Cc2ccccc2)c(=O)c2nc(C)n3nc(-c4ccccc4)cc3c12 |  |
|  | 2.8% | 3.8% | Cc1nn(Cc2ccccc2)c(=O)c2nc(C)n3nc(-c4ccc(S(C)(=O)=O)cc4)cc3c12 |  |
|  |  | 52.4% | Cc1nnc(NCc2ccccc2)c2nc(C)n3nc(-c4ccccc4)cc3c12 |  |
|  |  | 49.3% | CCn1nc(C)c2c(nc(C)n3nc(-c4ccccc4)cc23)c1=O | inhibition [2]: 53.4% |
| 140 nM |  |  | Cc1nn(Cc2ccccc2)c(=O)c2nc(C)n3nc(-c4ccsc4)cc3c12 | Selectivity ratio (Homo sapiens): 16; IC50 [6]: 2.2 µM |
| 470 nM |  |  | Cc1nn(Cc2ccccc2)c(=O)c2nc(C)n3nc(-c4cccnc4)cc3c12 | IC50 [6]: 0.28 µM |
| 8.3 nM | 22.8% |  | CC(=O)CCc1nc2c(=O)n(Cc3ccccc3)nc(C)c2c2cc(-c3ccccc3)nn12 | Selectivity ratio (Homo sapiens): > 240 |
| 370 nM |  |  | Cc1nn(Cc2ccccc2)c(=O)c2nc(C)n3nc(-c4ccc(Cl)cc4)cc3c12 | IC50 [6]: 4.7 µM |
| 180 nM |  |  | Cc1nn(Cc2ccccc2)c(=O)c2ncn3nc(-c4ccccc4)cc3c12 | IC50 [6]: 0.86 µM |
|  | 6.9% | 44.9% | CCCn1nc(C)c2c(nc(C)n3nc(-c4ccccc4)cc23)c1=O |  |
| 390 nM | 7% |  | Cc1nn(Cc2ccc3c(c2)OCO3)c(=O)c2nc(C)n3nc(-c4ccccc4)cc3c12 |  |
|  | 12.3% | 14.3% | Cc1nc2c(=O)n(Cc3ccccc3)nc(C3CCCC3)c2c2cc(-c3ccccc3)nn12 |  |
|  | 4.5% | 38.8% | Cc1nn(Cc2ccccc2)c(=O)c2nc(C)n3nc(-c4ccc(F)cc4)cc3c12 |  |
| 79 nM | 16.9% |  | COC(=O)CCc1nc2c(=O)n(Cc3ccccc3)nc(C)c2c2cc(-c3ccccc3)nn12 |  |
| 220 nM | 21.8% |  | CCc1nn(Cc2ccccc2)c(=O)c2nc(C)n3nc(-c4ccccc4)cc3c12 |  |
| 40 nM |  |  | CCCc1nc2c(=O)n(Cc3ccccc3)nc(C)c2c2cc(-c3ccccc3)nn12 | Selectivity ratio (Homo sapiens): 15; IC50 [6]: 0.61 µM |
